This is an account of results in ChEMBL document CHEMBL1126310, “Affinity probes for the avermectin binding proteins” (J Med Chem, 1992).

Holding throughout (format): functional
In experiment [1] the test system is Caenorhabditis elegans. In words: Compound was evaluated for the biological activity by Caenorhabditis elegans motility assay. In a few lines:
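About 100 worms per tube, rinsed and resuspended in Krebs bicarbonate buffer pH 7.4. Compounds in DMSO, final 1% DMSO in 500 μL. After 16 h at 22 °C, motility scored by microscope; percentage of immotile worms determined at several concentrations per compound.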

The subject of another experiment is Artemia salina. In words: Compound was evaluated for the biological activity by (Artemia salina) brine shrimp immobilization assay. The procedure, abridged: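 Compounds dissolved at 1 mg/mL in acetonitrile, tested in duplicate as 2-fold serial dilutions in acetonitrile across a row. Brine shrimp added in 0.20 mL brine per well. Immobilization scored by microscope after 6 h at room temperature; IC100 reported.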

The subject of experiment [2] is Caenorhabditis elegans. In words: Compound was evaluated for the binding affinity for Caenorhabditis elegans avermectin using Caenorhabditis elegans membrane homogenates using [3H]IVM as radioligand. The procedure, abridged:
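C. elegans worms washed with 50 mM HEPES pH 7.4, homogenized; 1000g supernatant spun at 28 000g, pellet resuspended to about 12.5 μg protein/mL. Membranes (1.0 mL) incubated with [3H]-IVM (22,23-ditritioivermectin) at 22 °C for 45 min with and without analogs. Filtration over GF/B filters, rinse with cold HEPES containing 0.25% Triton X-100, scintillation counting; IC50 reported.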

Converted amounts (≈) assume the structure as drawn.

By IC50 is commonly meant the concentration that inhibits the measured activity by half. Higher therefore signals a need for much substance. `CCC(C)[C@H]1O[C@]2(CC[C@@H]1C)C[C@@H]1C[C@@H](C/C=C(\C)C(OCOCCN3CC3)[C@@H](C)/C=C/C=C3\COC4[C@H](O)C(C)=C[C@@H](C(=O)O1)[C@]34O)O2` (stereo partly specified): in the experiment with Caenorhabditis elegans [1] (read-out: ED50 (the source's name)), the EC50 was found to be 0.048 µg/mL (≈ 0.07 µM). Further, in the experiment on Artemia salina, the IC100 worked out at 3470 ng/mL. In addition, the IC50 in the experiment on Caenorhabditis elegans [2] (Caenorhabditis elegans, 45 min) came to 5 nM.
On to IVERMECTIN [listing 1 of 2 here], for which the ED50 in the experiment with Caenorhabditis elegans [1] was 0.007 µg/mL. In the experiment on Artemia salina, this molecule returned an IC100 of 430 ng/mL.
The molecule IVERMECTIN [listing 2 of 2 here] registered an IC50 at Caenorhabditis elegans [2] of 0.1 nM.
